The record followed here is PubChem BioAssay AID493053 (Broad Institute, 2011).

The AC50 is the midpoint of the concentration-response curve, whichever way the signal moves.

Assay [1] can be described thus: viability loss in BJeLR fibroblasts, dose response, BJeLR cells, dry powder, set 2 (AID 493053). To be noted: BJeLR fibroblasts viability, Alamar Blue fluorescence, 48 h. In a few lines: (§1)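 buffer or medium = DMEM/M199 plus heat-inactivated FBS | timing = 48 h compound treatment at 37 °C, ~16 h Alamar Blue | detection = Alamar Blue fluorescence, 544/590 nm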
For orientation: Resazurin is reduced to fluorescent resorufin, in cell work by metabolically active cells.

Assay [2] has as its system BJeLR fibroblasts viability, Alamar Blue fluorescence, 48 h. Described as above. In a few lines:
as §1

Several values for one entry are separate records, joined by “and”; a condition that tells them apart may be missing. Identical values can stand only once. Activity calls are given as the source filed them.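 How the source made its calls: active means signal falling with dose, half-maximal concentration at or below ten times the highest valid dose tested; inconclusive means flat curve with loss between 30% and 70%, or a poor fit; inactive means the rest, including flat or rising curves.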

Consider `Cc1ccc(C(=O)N2CCN(C(c3ccccc3)c3ccccc3)CC2)c([N+](=O)[O-])c1`, for which the activity change, negative = viability loss in assay [1] (at 48 µM (top of the series)) was 14.9% (inactive).
As for `Cc1onc(C(=O)NCCNC(c2ccccc2)c2ccccc2)c1[N+](=O)[O-]`, the AC50 in assay [2] is 21600 nM.
As for `Cc1onc(C(=O)NCc2ccc(F)cc2)c1[N+](=O)[O-]`, the activity change, negative = viability loss in assay [1] (at 68 µM (top of the series)) was -1.57% (inactive).
Turning to `Cc1onc(C(=O)N2CCN(C(c3ccc(Cl)cc3)c3ccc(Cl)cc3)CC2)c1[N+](=O)[O-]`, the AC50 in assay [2] was 71 nM.
On the same count and under the same terms, the value for `Cc1onc(C(=O)N2CCN(Cc3ccccc3)CC2)c1[N+](=O)[O-]` was 65300 nM.
Consider `Cc1onc(C(=O)N2CCN(C(c3ccccc3)c3ccccc3)CC2)c1C`, for which the activity change, negative = viability loss in assay [1] (at 48 µM (top of the series)) is 15.3% (inactive).
On to `Cc1onc(C(=O)N2CCN(C(c3ccccc3)c3ccccc3)CC2)c1NS(C)(=O)=O`, for which the activity change, negative = viability loss in assay [1] (at 48 µM (top of the series)) was 15.2% (inactive).
Take `O=C(NCCNC(c1ccccc1)c1ccccc1)c1ccc([N+](=O)[O-])o1`: in assay [2], the AC50 is 39100 nM.
As to `Cc1onc(C(=O)N2CCN(C(c3ccccn3)c3ccccn3)CC2)c1[N+](=O)[O-]`, the activity change, negative = viability loss in assay [1] (at 48 µM (top of the series)) is 9.75% (inactive).
For `Cc1cc(C(=O)N2CCN(Cc3ccccc3)CC2)no1`, the activity change, negative = viability loss in assay [1] (at 68 µM (top of the series)) was 4.49% (inactive).
As for `Cc1onc(C(=O)N2CCN(C(c3ccncc3)c3ccncc3)CC2)c1[N+](=O)[O-]`, the activity change, negative = viability loss in assay [1] (at 48 µM (top of the series)) is 8.19% (inactive).
For the molecule `Cc1onc(C(=O)N2CCCN(C(c3ccccc3)c3ccccc3)CC2)c1[N+](=O)[O-]`, in assay [2], the AC50 was 773 nM.
As for `Cc1oc(C)c(C(=O)N2CCN(C(c3ccccc3)c3ccccc3)CC2)c1C`, the activity change, negative = viability loss in assay [1] (at 48 µM (top of the series)) is 12.2% (inactive).
For the molecule `O=C(c1ccc([N+](=O)[O-])o1)N1CCN(C(c2ccc(F)cc2)c2ccc(F)cc2)CC1`, in assay [2], the AC50 was 50800 nM.
Still for that read-out and setting: then `Cc1onc(C(=O)N2CCN(C(c3ccccc3)c3ccc(Cl)cc3)CC2)c1[N+](=O)[O-]` (stereo not drawn), with 129 nM.
For `O=C(c1noc2ccccc12)N1CCN(C(c2ccccc2)c2ccccc2)CC1`, the activity change, negative = viability loss in assay [1] (at 48 µM (top of the series)) was 3.47% (inactive).
The same measure, in the same setting: then `Cc1onc(C(=O)N2CCN(C(c3ccccc3)c3ccccc3)CC2)c1N`, with 10.4% (inactive); and `CC(C)c1onc(C(=O)N2CCN(C(c3ccccc3)c3ccccc3)CC2)c1[N+](=O)[O-]`, with 2.95% (inactive).
Consider `Cc1onc(C(=O)N2CCOCC2)c1[N+](=O)[O-]`, for which the activity change, negative = viability loss in assay [1] (at 68 µM (top of the series)) is -1.92% (inactive).
In the case of `CC(=O)Nc1c(C(=O)N2CCN(C(c3ccccc3)c3ccccc3)CC2)noc1C`, the activity change, negative = viability loss in assay [1] (at 48 µM (top of the series)) is 11.2% (inactive).
`COc1ccc(C(c2ccc(OC)cc2)N2CCN(C(=O)c3noc(C)c3[N+](=O)[O-])CC2)cc1`: the AC50 in assay [2] was 1570 nM.
For the molecule `CCOC(=O)N1CCN(C(=O)c2noc(C)c2[N+](=O)[O-])CC1`, the activity change, negative = viability loss in assay [1] (at 68 µM (top of the series)) is -2.12% (inactive).
Take `O=C(c1ccc([N+](=O)[O-])o1)N1CCCN(C(c2ccccc2)c2ccccc2)CC1`: in assay [1] (at 48 µM (top of the series)), the activity change, negative = viability loss is -4.17% (inactive).
On the same count and under the same terms, the value for `O=[N+]([O-])c1ccc(CN2CCN(C(c3ccccc3)c3ccccc3)CC2)o1` was 2.87% (inactive).
Take `COc1ccccc1N1CCN(C(=O)c2noc(C)c2[N+](=O)[O-])CC1`: the activity change, negative = viability loss in assay [1] (at 68 µM (top of the series)) is -5.96% (inactive).
For `Cc1onc(C(=O)N2CCN(C(c3ccccc3)c3ccccc3)CC2)c1[N+](=O)[O-]`, the AC50 in assay [2] was 2270 nM and 1030 nM.
For `Cc1onc(C(=O)N2CCN(C(c3ccccc3)c3ccccc3)CC2)c1Br`, the activity change, negative = viability loss in assay [1] (at 48 µM (top of the series)) is 11.7% (inactive).
Regarding `Cc1onc(C(=O)N2CCN(C(c3ccc(F)cc3)c3ccc(F)cc3)CC2)c1[N+](=O)[O-]`, the AC50 in assay [2] was 183 nM.
